The results in this text go back to ChEMBL document CHEMBL4130443, “Targeting breast cancer stem cells by novel HDAC3-selective inhibitors” (Eur J Med Chem, 2017).

The target of series [1] is Histone deacetylase 4 (Homo sapiens) (UniProt P56524). The series is described as follows: Inhibition of human HDAC4 at 1 uM using Boc-Lys(trifluoroacetyl)-AMC substrate. In outline:
(§1)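 Isoform profiling run by a commercial vendor with compounds at 1 µM. Values are percent inhibition, each the average of two determinations.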

Series [2] concerns the target T1, Protein deacetylase HDAC6 (Homo sapiens) (UniProt Q9UBN7).
T1 sequence (whole entry): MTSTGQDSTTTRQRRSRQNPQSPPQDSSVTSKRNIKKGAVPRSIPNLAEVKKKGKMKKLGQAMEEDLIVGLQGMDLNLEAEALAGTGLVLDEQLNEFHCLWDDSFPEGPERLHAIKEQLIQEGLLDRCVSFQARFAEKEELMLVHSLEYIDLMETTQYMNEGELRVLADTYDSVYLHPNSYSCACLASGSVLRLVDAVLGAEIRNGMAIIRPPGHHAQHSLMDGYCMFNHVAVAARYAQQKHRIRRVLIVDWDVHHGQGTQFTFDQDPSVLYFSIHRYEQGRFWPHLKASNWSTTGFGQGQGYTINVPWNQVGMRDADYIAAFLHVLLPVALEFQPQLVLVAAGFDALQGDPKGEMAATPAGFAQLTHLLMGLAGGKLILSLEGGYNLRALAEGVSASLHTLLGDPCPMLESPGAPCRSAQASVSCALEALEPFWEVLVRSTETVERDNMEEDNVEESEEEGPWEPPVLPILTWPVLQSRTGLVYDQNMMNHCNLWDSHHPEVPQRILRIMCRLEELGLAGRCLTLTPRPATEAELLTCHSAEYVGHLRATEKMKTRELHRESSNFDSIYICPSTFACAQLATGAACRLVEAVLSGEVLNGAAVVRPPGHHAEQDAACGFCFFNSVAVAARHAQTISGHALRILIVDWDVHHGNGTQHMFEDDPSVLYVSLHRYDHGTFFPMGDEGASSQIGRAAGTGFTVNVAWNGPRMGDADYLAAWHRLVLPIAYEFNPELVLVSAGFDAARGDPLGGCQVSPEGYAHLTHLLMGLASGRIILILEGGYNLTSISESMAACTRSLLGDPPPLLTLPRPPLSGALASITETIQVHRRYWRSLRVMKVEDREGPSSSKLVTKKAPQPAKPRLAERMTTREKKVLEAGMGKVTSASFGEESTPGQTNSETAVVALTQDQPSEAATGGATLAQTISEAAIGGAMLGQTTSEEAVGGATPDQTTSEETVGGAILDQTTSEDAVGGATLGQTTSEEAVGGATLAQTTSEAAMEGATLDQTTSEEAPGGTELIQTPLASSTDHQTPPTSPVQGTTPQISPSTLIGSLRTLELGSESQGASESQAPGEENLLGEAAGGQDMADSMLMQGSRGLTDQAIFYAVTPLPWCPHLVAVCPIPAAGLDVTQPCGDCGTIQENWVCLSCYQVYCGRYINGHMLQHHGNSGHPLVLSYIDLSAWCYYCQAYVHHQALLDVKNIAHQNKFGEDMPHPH
The experiment in a line: Inhibition of human HDAC6 at 1 uM using p53 (379 to 382 residues) derived fluorogenic peptide RHKKAc. A digest of the protocol: as §1

The subject of series [3] is MDA-MB-231. The experiment in a line: Cytotoxicity in human MDA-MB-231 cells assessed as reduction in cell viability incubated for 24 to 72 hrs by MTT assay. It counts as functional, cell-based. A digest of the protocol:
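MDA-MB-231 seeded 5,000 cells/well with 10% FBS, left overnight, then exposed to agents in 5% FBS for 24, 48 and 72 h. MTT added for 1 h, dye dissolved in DMSO, absorbance at 560 nm. Viability given as percent of the matching vehicle-treated control. N = 6.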
Background: Tetrazolium dyes change colour on reduction, which living cells bring about.

In series [4] the test system is MDA-MB-231. The series is described as follows: Growth inhibition of human MDA-MB-231 cells incubated for 48 to 72 hrs by crystal violet staining based assay. Format: functional, cell-based. A digest of the protocol: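 Cells plated at 5000/well and left overnight, then treated in 5% FBS for 24, 48 and 72 h. Washed with PBS, stained 20 min with 0.5% crystal violet in 20% methanol, stain solubilized in 2% SDS, absorbance read at 550. Growth inhibition calculated as (1-Nt/Nc) x 100 against vehicle wells. N = 6.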

In a further series the target is Histone deacetylase 1 (Homo sapiens, UniProt Q13547). The series is described as follows: Inhibition of human HDAC1 at 1 uM using p53 (379 to 382 residues) derived fluorogenic peptide RHKKAc. A digest of the protocol:
as §1

Series [5] deals with MDA-MB-231. The experiment in a line: Effect on beta-catenin mRNA expression in human MDA-MB-231 cells at 0.5 to 5 uM by RT-PCR method. Format: cell-based. The settings on record: mda-mb-231, 5 µM. A digest of the protocol:
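Monolayer cells treated at graded concentrations. Total RNA isolated with TRIzol. β-catenin mRNA assessed by RT-PCR with β-actin as reference.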

A value given as a limit tells only on which side of the number the result lay.

Chain of Histone deacetylase 1 (Q13547 whole entry, the tested form may be a part): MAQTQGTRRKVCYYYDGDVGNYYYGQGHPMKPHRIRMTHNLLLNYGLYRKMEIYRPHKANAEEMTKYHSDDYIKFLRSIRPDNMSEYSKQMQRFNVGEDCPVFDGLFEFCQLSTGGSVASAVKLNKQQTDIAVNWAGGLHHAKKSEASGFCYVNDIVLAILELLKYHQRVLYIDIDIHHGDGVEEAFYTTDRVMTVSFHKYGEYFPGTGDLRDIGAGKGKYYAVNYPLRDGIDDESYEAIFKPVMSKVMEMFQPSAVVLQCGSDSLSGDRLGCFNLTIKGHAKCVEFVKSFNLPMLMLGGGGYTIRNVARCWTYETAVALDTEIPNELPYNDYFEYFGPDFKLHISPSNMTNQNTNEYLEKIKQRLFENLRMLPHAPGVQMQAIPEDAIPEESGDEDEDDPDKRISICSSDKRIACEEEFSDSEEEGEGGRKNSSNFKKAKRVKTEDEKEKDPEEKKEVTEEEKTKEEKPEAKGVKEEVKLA
Chain of Histone deacetylase 4 (Homo sapiens) (P56524 whole entry, canonical isoform): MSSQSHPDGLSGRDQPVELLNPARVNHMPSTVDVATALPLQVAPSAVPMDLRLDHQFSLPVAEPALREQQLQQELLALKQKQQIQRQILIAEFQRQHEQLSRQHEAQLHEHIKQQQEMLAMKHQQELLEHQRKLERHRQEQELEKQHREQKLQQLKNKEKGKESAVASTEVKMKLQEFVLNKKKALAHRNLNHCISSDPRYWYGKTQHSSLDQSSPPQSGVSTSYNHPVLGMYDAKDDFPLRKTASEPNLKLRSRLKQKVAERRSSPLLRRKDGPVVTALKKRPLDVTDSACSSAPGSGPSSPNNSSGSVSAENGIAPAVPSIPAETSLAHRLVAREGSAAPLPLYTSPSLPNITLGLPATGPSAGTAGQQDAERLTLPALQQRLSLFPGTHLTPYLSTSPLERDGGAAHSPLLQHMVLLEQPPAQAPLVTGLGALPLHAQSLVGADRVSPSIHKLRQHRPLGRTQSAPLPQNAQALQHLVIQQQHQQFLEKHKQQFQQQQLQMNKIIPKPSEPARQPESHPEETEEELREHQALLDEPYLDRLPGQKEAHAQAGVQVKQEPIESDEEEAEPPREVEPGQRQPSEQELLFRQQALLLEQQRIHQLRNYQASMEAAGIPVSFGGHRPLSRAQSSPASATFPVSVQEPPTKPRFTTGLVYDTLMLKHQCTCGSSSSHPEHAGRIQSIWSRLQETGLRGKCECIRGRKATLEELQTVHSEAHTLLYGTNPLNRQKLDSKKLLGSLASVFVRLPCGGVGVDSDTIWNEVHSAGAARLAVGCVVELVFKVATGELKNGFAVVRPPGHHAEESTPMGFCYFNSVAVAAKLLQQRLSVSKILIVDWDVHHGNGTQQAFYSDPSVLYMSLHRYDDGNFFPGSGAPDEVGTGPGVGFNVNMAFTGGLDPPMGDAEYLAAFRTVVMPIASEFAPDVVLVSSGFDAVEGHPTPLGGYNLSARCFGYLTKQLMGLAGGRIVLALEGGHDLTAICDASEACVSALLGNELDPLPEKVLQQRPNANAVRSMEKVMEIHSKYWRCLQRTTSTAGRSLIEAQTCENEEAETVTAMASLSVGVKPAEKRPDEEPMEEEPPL

On to `CC(C)(C(=O)Nc1ccc(C(=O)Nc2ccc(F)cc2N)cc1)c1ccccc1`, for which the inhibition amounted to 0% in series [1], 4% in series [2] and 8% on Histone deacetylase 1. In addition, the half-inhibitory concentration (IC50) in the series on MDA-MB-231 [3] and in the series on MDA-MB-231 [4] was no less than 10 µM each time. Also, the Activity entry in the series on MDA-MB-231 [5] was “Non-Toxic”.

What is called inhibition is the relative decrease from the control value, in per cent. A higher inhibition goes with a response far below the control. What is called IC50 is the concentration needed to halve the response being measured.
